Data published in ChEMBL document CHEMBL2150903, “Synthesis and screening of novel vitamin E derivatives for anticancer functions” (Eur J Med Chem, 2012).
Calls of active or inactive are those of the source. The calls are words filed in the database; no cut-off is given here.

Legend:
Format in all cases: functional, cell-based
[1] = system: MCF7; test: Induction of apoptosis in human MCF7 cells assessed as PARP cleavage at 20 uM after 15 hrs by Western blot analysis
Summary of the method: (§1)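 Cells grown in MEM with 10% FBS, glutamine, penicillin/streptomycin, non-essential amino acids and 2× MEM vitamins; serum cut to 2% for treatment. Compounds dissolved in DMSO (40 mM stock); DMSO vehicle control. Treatment 15 h, then Western blot of whole-cell extracts for PARP cleavage. Primary antibody in 0.1% BSA/TBST overnight at 4 °C, then HRP-conjugated secondary. Two separate experiments.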

[2] = system: MDA-MB-231; test: Induction of apoptosis in human MDA-MB-231 cells assessed as PARP cleavage at 20 uM after 15 hrs by Western blot analysis; summary of the method: as §1
[3] = organism: Mus musculus; test: Induction of apoptosis in mouse 66cl-4GFP cells assessed as PARP cleavage at 20 uM after 15 hrs by Western blot analysis; summary of the method: as §1
[4] = system: MDA-MB-231; test: Induction of apoptosis in human MDA-MB-231 cells at 20 and 40 uM by […]
[5] = system: MCF7; test: Induction of apoptosis in human MCF7 cells at 20 uM by AnnexinV/PI/FITC-based flow cytometric analysis
[6] = system: MCF7; test: Induction of apoptosis in human MCF7 cells at 40 uM by AnnexinV/PI/FITC-based flow cytometric analysis
[7] = system: MDA-MB-231; test: Induction of apoptosis in human MDA-MB-231 cells by AnnexinV/PI/FITC-based flow cytometric analysis
[8] = system: MCF7; test: Induction of apoptosis in human MCF7 cells by AnnexinV/PI/FITC-based flow cytometric analysis

SMILES	Activity [1]	Activity [2]	Activity [3]	Activity [4]	Activity [5]	Activity [6]	EC50 [7] [µM]	EC50 [8] [µM]
CC(C)CCC[C@@H](C)CCC[C@@H](C)CCC[C@]1(C)CCc2cc(O)c(F)cc2O1	inactive	inactive	inactive					
Cc1c(C)c2c(c(C)c1OCC(=O)O)CC[C@@](C)(COCCC(C)CCCC(C)CCCC(C)C)O2 (mixture of isomers)	Active	Active	Active	Active	Active	Active	18	21
Cc1c(C)c2c(c(C)c1OCC(=O)O)CC[C@](C)(COCCC(C)CCCC(C)CCCC(C)C)O2 (mixture of isomers)	Active	Active	Active	Active		Active	16	29
CC(C)CCCC(C)CCCC(C)CCCC1(C)CCc2cc(OCC(=O)O)c(F)cc2O1 (racemic)	Active		Active				34	60
CC(C)CCCC(C)CCCC(C)CCOCC1(C)CCc2cc(OCC(=O)O)c(F)cc2O1 (racemic)	Active	Active	Active	Active		Active	27	35
CC(C)CCCC(C)CCCC(C)CCOCC1(C)CCc2cc(O)c(F)cc2O1 (racemic)	Active							
Cc1c(C)c2c(c(C)c1OCC(=O)O)CC[C@@](C)(CCC[C@H](C)CCC[C@H](C)CCCC(C)C)O2 [.ALPHA.-TOCOPHERYLOXYACETIC ACID]	Active	Active	Active	Active	Active	Active	35	51
